High-throughput results (PubChem)
SENP8 block-1: SENP8 (human) protease inhibition; recombinant SENP8, Nedd8 substrate fluorescence; AID 602440; inhibition, % at 20 µM; 360,000 tested, 0.64% active; in the data active means inhibition mostly above about 40%, no sharp cut-off; inactive means mostly below about 27%
Target sequence (Q96LD8 whole entry, looked up): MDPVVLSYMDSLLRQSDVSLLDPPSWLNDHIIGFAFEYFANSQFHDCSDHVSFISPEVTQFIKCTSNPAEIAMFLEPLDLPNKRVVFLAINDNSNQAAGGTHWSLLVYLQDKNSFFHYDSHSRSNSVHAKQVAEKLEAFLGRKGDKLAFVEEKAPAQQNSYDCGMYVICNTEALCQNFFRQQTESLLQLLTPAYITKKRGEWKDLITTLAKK
Platelet DG rel: modulates dense granule release in human platelets. human platelet-rich plasma, SFLLRN dense granule ATP release, luminescence. AID 1663. inhibition, %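 (compounds screened at 7.5 µM in platelet-rich plasma)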. 300,000 tested, 0.22% active;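 active means mean replicate score, as percent of positive control, at or above 50; inconclusive means mean below 50 but at least one replicate at or above 50; inactive means mean and every replicate below 50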
SENP8 block-2: blocks the human protease SENP8; Q96LD8; purified SENP8, Z-RLRGG-aminoluciferin cleavage, luminescence; inhibition, % at 10 µM; 330,000 tested, 1.2% active; AID 2540; in the data active means inhibition above about 50%
SENP6 inh: inhibitors of human SENP6 protease; Q9GZR1; Recombinant SENP6 catalytic domain, aminoluciferin luminescence; inhibition, % at 10 µM; 330,000 tested, 1.8% active; AID 2599;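 active means inhibition above about 50% at the single tested dose, limit read from the data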
SENP7 inh: inhibitors of human SENP7 protease | Q9BQF6 | 330,000 tested, 1.5% active | inhibition, % at 5 µM | recombinant SENP7, Z-RLRGG-aminoluciferin luminescence, 40 min;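 active means inhibition above about 50% at the single test dose, limit read from the data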
SENP1 inh: SENP1 (human) catalytic domain inhibition; recombinant SENP1 catalytic domain, CyPet-SUMO1-YPet FRET cleavage; AID 624204; Q9P0U3; inhibition, % at 10 µM; 360,000 tested, 0.21% active;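 active means inhibition at least 30% at 10 µM, raw YFP signal under a set limit, fluorescence ratio 0.5 to 1.5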
Target sequence (Q9P0U3 419-644 limits assumed): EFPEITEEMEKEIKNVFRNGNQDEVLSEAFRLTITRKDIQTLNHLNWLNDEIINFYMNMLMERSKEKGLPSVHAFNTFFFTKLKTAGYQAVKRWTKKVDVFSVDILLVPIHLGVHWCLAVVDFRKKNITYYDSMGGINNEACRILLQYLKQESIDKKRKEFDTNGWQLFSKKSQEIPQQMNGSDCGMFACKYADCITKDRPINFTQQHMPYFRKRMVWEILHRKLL
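Assay system: hSENP1 catalytic domain, recombinant. Amount: SENP1 enzyme, 20 pM final. Schedule: 50 min reaction, RT, dark. Technique: FRET, CFP and YFP emission. Control set: no-enzyme wells low, DMSO-plus-enzyme wells high control.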
Each line names hits and unclear results; the compound was inactive in the other large screens. A selection: hits, their analogues and other compounds. The true share with any hit is near 2.6%.

O=[N+]([O-])c1ccc(Sc2cccc[n+]2[O-])c2nonc12	SENP1 inh 40.7 (no result: SENP8 block-2, SENP6 inh, SENP7 inh)
Cc1ccccc1/C=C/c1nc2ccccc2c(=O)[nH]1	SENP8 block-2 68.7, SENP7 inh 85.9
CCN(Cc1ccccc1)c1ccc(/C=C(\C#N)c2ccccn2)cc1	none
COc1ccc(C2=NN(C(=O)CSC3=NN4CCCC(=O)N=C4S3)C(c3cccc(OC)c3OC)C2)cc1 (centres undefined)	Platelet DG rel 74.0
CC(=O)NC1=C(NC2CCS(=O)(=O)C2)C(=O)c2ccccc2C1=O (centres undefined)	SENP8 block-1 45.8
COC1=C(c2ccccc2)C(=O)c2ccccc2C1=O	SENP8 block-1 91.9
CCCCNC(=O)Nc1ccccc1C(=O)NCc1ccco1	none
COc1cccc(/C=N/NC(=O)C(=O)Nc2ccccc2OC(F)(F)C(F)F)c1O	SENP1 inh 35.0
CCc1ccccc1NC(=O)Nc1ccc2c(c1)OCO2	SENP7 inh 82.4
O=C(C1CCCCC1)N1CCN(S(=O)(=O)c2ccc(Br)cc2)CC1	none
C=C(C)C(=O)Oc1ccc(N=Nc2ccc(C)cc2)ccc1=O	SENP1 inh 34.1 (no result: Platelet DG rel, SENP8 block-2, SENP6 inh, SENP7 inh)
O=C(CN1CCC(C(=O)c2cccc(Cl)c2)CC1)Nc1cccc(C(=O)O)c1	none
Cc1cccc(NS(=O)(=O)c2csc(C(N)=O)c2)c1C	none
CCOC(=O)C1CCCN(C(=O)c2ccc(C)c(NC(=O)C3=C(C)OCCS3)c2)C1 (centres undefined)	none
Nc1[nH]ncc1-c1ccc(Cl)cc1	none
Cc1[nH]c(=O)c(C#N)c(C)c1Cc1ccc(Cl)cc1Cl	none
Nc1ccc(N2CCN(c3ccc(F)cc3)CC2)cc1	none
Cc1ccc2nc(-c3ccc(NC(=O)CN4CCN(c5ccccn5)CC4)cc3)sc2c1	none
CC1=C(C(N)=O)C(c2ccccc2)n2nc(-c3ccncc3)nc2N1 (centres undefined)	none
O=C(O)c1ccccc1N/N=C/c1c(Sc2nnnn2-c2ccccc2)nc2ccccn2c1=O	SENP1 inh 70.7
Cc1ccc(-n2c(N)c(C#N)c(-c3ccc(Cl)cc3)c(C#N)c2=O)cc1	Platelet DG rel 74.6
Cn1c(NCCN2CCCC2)nc2cc(-c3ccccc3)sc2c1=O	none (no result: Platelet DG rel, SENP8 block-2, SENP6 inh, SENP7 inh)
CCOC(=O)C1Nc2ccc(Br)cc2C2C=CCC12 (centres undefined)	SENP8 block-1 58.8
CC(C)(C)c1ccc(C(=O)Nc2ccc([N+](=O)[O-])cn2)cc1	none
N#Cc1ccsc1NC(=O)COC(=O)c1ccc(NC(N)=O)cc1	SENP8 block-2 73.3, SENP7 inh 68.8
NS(=O)(=O)c1ccc(N/C=C\C(=O)c2ccc(F)cc2)cc1	SENP8 block-2 63.9, SENP7 inh 70.0
c1ccc(SSc2ccccn2)nc1	none
CCc1ccc(S(=O)(=O)/N=C2\C=C(Nc3ccc(O)cc3)C(=O)c3ccccc32)cc1	SENP8 block-1 101.4, SENP8 block-2 90.7, SENP6 inh 89.1, SENP7 inh 66.9
CCc1cc(C(=O)NNC(=S)Nc2cc(C)ccc2C)cs1	none
CCOC(=O)C1(C)CCN1C(=O)c1cccc(Cl)c1 (centres undefined)	none (no result: Platelet DG rel, SENP8 block-2, SENP6 inh, SENP7 inh)
Cc1ccc(NC(=O)/C(=C\c2ccc([N+](=O)[O-])cc2)NC(=O)c2ccccc2)cc1	none
O=C(OCc1nc2ccccc2s1)c1cnccn1	none
O=c1c2ccccc2sc2c(CO)ccc(NCCN3CCCCC3)c12	SENP8 block-1 41.0 (no result: Platelet DG rel, SENP8 block-2, SENP6 inh, SENP7 inh)
COc1cccc(N=Nc2ccc(O)c3ncccc23)c1	SENP8 block-2 73.3, SENP6 inh 76.8, SENP7 inh 62.5
COc1cccc(C(=O)NNC(=O)C(=O)N2CCCCC2)c1	none
CN(C)c1ccc2nc3c(=O)[nH]c(=O)nc-3n(CC(O)C(O)C(O)CO)c2c1 (centres undefined)	SENP1 inh 60.5
CCCCNC(=O)c1sc(=S)n2c1[nH]c(=O)c1ccc(C(=O)NCCc3ccc(OC)c(OC)c3)cc12	SENP1 inh 44.6
O=C(/C=C/c1ccc2c(c1)OCO2)Nc1nncs1	SENP6 inh 59.7, SENP7 inh 83.8
O=C(COC(=O)C1CC2CCCC(C1)C2=O)NNC(=O)c1ccccc1Br (centres undefined)	none (no result: Platelet DG rel)
O=C(Nc1ccc(N2CCCC2)c(Cl)c1)c1ccc([N+](=O)[O-])cc1	none
Nc1n[nH]c(N)c1N=Nc1cccc(C(F)(F)F)c1	SENP8 block-1 44.1
COc1ccc2cc1Oc1ccc(cc1)C[C@H]1c3c(cc(OC)c4c3Oc3c(ccc5c3[C@H](C2)N(C)CC5)O4)CCN1C	none (no result: Platelet DG rel)
O=C(CCCC(=O)N(CC(=O)NC1CCCCC1)Cc1ccccc1)Nc1ccccn1	none
Cc1cc(C)c(S(=O)(=O)/N=C2\C=C(NS(=O)(=O)c3ccccc3)C(=O)c3ccccc32)c(C)c1	SENP8 block-1 73.3
Cc1cccc2nc(COc3ccc4ccccc4c3Br)cn12	SENP6 inh 56.8
N#Cc1ccccc1CSC1=NCCS1	none
Cc1ccc(C(=O)Nc2ccccc2C(=O)O)cc1S(=O)(=O)NC1CCCCC1	none
O=C(CN1C(=O)c2ccccc2C1=O)NC1CCS(=O)(=O)C1 (centres undefined)	none (no result: Platelet DG rel, SENP8 block-2, SENP6 inh, SENP7 inh)
CCOC(=O)c1c(C)c(-c2ccccc2)n(CC(=O)N2CCN(C)CC2)c1C	none
CCC(CN(C)C)Oc1cc(NCc2ccccc2)c2ncn(C(C)C)c2c1 (centres undefined)	SENP8 block-2 82.9, SENP7 inh 86.7 (no result: Platelet DG rel)
C[C@@H]1NC(=O)[C@H](CCCN=C(N)N)NC(=O)c2cc([N+](=O)[O-])cc(I)c2NCCC[C@@H](C(N)=O)NC1=O	none
Cc1cc(=O)[nH]c2ccc(S(=O)(=O)NC3CCCCC3)cc12	Platelet DG rel 63.2
O=C(NCc1ccc(F)cc1)C(c1ccco1)N(C(=O)c1csnn1)c1ccccc1 (centres undefined)	none
Cc1ccc(Nc2cc(=O)oc3ccccc23)c(C)c1	none
OC[C@@H]1CC[C@@H](Cc2ccc(-c3ccccc3)cc2)O1	SENP7 inh 63.0 (no result: Platelet DG rel, SENP8 block-2, SENP6 inh)
CC1=NN(c2ccccc2)C(=O)/C1=C\c1cn(CCC#N)nc1-c1ccc(Cl)cc1	none
O=[N+]([O-])c1ccc(O)c(/C=N/n2cnc3ccccc32)c1	SENP8 block-2 56.0, SENP6 inh 75.9
CCOC(=O)c1cc2cc(OC)ccc2nc1C	Platelet DG rel 66.3
COc1ccc(NC(=O)/C(C#N)=C\c2ccc(N3CCOCC3)o2)cc1	SENP8 block-1 45.0
CCOc1cc(/C=C2/SC(=S)NC2=O)ccc1OC(=O)c1ccco1	SENP1 inh 74.8
O=C(N/N=C1\CCc2ccccc21)c1ccccc1O	SENP8 block-2 58.0, SENP6 inh 70.6, SENP7 inh 78.1
CN(C)c1ccc(CNc2nc3ccccc3s2)cc1	SENP8 block-2 53.6, SENP6 inh 81.7, SENP7 inh 95.2 (no result: SENP8 block-1, SENP1 inh)
Cc1cc(=O)n2[nH]c(N)c(N=Nc3ccccc3F)c2n1	SENP8 block-2 85.4, SENP6 inh 93.9, SENP7 inh 85.7
